These results are taken from ChEMBL document CHEMBL1127031, “Development of high-affinity 5-HT3 receptor antagonists. Structure-affinity relationships of novel 1,7-annelated indole derivatives” (J Med Chem, 1993).

pKi: −log10 of the molar value.

As a reminder, the pKi is −log10 of the Ki, conventionally taken in molar units. A low value points to a large Ki. For orientation: Ki means the dissociation constant of the complex between target and ligand, obtained from inhibition or displacement.

For experiment [1], the target named is T1, Serotonin 3 (5-HT3) receptor (Rattus norvegicus, UniProt P35563+Q9JJ16).
T1 sequence (P35563 whole entry): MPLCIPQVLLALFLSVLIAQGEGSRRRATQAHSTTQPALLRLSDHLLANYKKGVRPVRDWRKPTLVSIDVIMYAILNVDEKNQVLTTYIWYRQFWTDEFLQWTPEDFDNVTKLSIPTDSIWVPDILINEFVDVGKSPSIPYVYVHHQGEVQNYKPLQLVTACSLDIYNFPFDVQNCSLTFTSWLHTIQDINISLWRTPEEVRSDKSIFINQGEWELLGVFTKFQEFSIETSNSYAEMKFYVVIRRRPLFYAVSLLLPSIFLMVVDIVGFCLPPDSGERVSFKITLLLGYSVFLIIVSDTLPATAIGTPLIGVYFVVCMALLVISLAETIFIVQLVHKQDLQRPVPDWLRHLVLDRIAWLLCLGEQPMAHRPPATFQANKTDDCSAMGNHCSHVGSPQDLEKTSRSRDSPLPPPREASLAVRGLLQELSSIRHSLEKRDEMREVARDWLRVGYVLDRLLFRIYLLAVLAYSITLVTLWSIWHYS
T1 sequence (Q9JJ16 whole entry): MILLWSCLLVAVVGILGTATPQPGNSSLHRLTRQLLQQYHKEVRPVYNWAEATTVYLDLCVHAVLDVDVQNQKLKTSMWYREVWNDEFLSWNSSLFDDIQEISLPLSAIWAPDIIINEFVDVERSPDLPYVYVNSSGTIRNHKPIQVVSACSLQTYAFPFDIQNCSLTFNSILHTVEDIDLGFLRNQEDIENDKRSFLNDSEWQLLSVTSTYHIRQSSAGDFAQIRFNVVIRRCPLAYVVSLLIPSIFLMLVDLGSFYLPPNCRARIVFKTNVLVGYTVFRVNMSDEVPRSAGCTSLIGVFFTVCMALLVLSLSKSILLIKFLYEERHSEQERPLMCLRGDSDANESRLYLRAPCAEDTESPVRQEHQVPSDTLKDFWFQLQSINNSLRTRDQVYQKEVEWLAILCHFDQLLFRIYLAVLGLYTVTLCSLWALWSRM
Description: Displacement of [3H]GR-65630 binding to 5-hydroxytryptamine 3 receptor in rat brain cortical membranes. It is filed as cell membranes, Membrane. The gist of the method: (§1)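 Radioligand displacement on membrane preparations with glass-fibre filtration and liquid scintillation counting of tritium after overnight equilibration. Four to six test concentrations were used. IC50 came from log-probit linear regression. Ki = IC50/(1 + S/Kd), where S is the [3H]label concentration. Ki is the mean of at least three independent experiments run on different days with different membrane preparations.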
A general note: In a radioligand displacement assay an active substance lowers the binding of a labelled ligand.

Experiment [2] concerns the target GABA-A receptor; anion channel. Put plainly: Displacement of [3H]- Diazepam from rat GABA-A benzodiazepine receptor. It is filed as protein-complex assay. The gist of the method:
as §1

In experiment [3] the target is Gastrin/cholecystokinin type B receptor (Rattus norvegicus, UniProt P30553). Description: The binding affinity was measured on cholecystokinin type B receptor using [3H]- CCK-8 as radioligand.
Experiment [4] has as its target Muscarinic acetylcholine receptor M1 (Rattus norvegicus, UniProt P08482). Put plainly: The binding affinity was measured on muscarine M1 receptor using [3H]- pirenzepine as radioligand.
For experiment [5], the target named is Cholecystokinin receptor type A (Rattus norvegicus, UniProt P30551). Description: The binding affinity was measured on cholecystokinin type A receptor using [3H]- CCK-8 as radioligand.
Cholecystokinin receptor type A, sequence (P30551 whole entry): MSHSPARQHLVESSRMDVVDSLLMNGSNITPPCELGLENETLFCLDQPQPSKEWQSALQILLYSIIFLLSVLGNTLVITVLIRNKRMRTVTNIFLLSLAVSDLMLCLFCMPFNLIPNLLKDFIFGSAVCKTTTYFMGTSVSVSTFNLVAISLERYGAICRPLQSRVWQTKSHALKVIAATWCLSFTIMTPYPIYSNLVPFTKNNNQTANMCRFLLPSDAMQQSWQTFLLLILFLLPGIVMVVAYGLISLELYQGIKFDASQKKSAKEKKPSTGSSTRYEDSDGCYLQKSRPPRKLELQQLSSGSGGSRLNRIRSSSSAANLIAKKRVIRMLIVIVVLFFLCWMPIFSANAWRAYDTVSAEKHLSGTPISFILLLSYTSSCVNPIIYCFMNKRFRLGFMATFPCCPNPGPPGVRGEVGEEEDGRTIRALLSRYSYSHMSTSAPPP
A further experiment is filed under the species Mus musculus. Put plainly: Lowest effective dose affecting behavioral parameter in at least half of the animals.
Experiment [6] can be described thus: The binding affinity was measured on substance P as radioligand. More on the design: species or system Rattus norvegicus.
The next experiment concerns the target Mu-type opioid receptor (Rattus norvegicus, UniProt P33535). Put plainly: The binding affinity was measured on mu-opiate receptor using [3H]- naloxone as radioligand.
The target of experiment [7] is T2, Voltage-gated L-type calcium channel (Rattus norvegicus, UniProt P22002+Q02485+P27732). Put plainly: Inhibition of [3H]nitrendipine binding to L-type calcium channel dihydropyridine site of rat brain. An outline of the steps:
(§2)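 Radioligand displacement on tissue membrane suspensions, with 4–6 concentrations of unlabeled test drug. Bound label was collected on GF/B glass-fibre filters, equilibrated overnight in scintillant, and counted for tritium. […] Ki = IC50/(1 + S/Kd), where S is the label concentration. Each value is the mean of ≥3 independent experiments on different days with different membrane preparations.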

Experiment [8] deals with GABA-A receptor; anion channel. Put plainly: Displacement of [3H]DH-muscimol from rat GABA-A receptor. Type of experiment: protein-complex assay. An outline of the steps: as §1
Experiment [9] is described as follows: The binding affinity was measured on melatonin receptor using [3H]- 2-iodo-melat as radioligand.
Experiment [10] addresses Interleukin-6 receptor subunit alpha (Rattus norvegicus, UniProt P22273). Description: The binding affinity was measured on […] receptor using [3H]- IL-6 as radioligand. An outline of the steps:
as §2

Experiment [11] addresses Muscarinic acetylcholine receptor M3 (Rattus norvegicus, UniProt P08483). Put plainly: The binding affinity was measured on muscarine M3 receptor using [3H]- N-Me-SCOPOL as radioligand.
For a further experiment, the species on record is Cavia porcellus. Description: The pA2 is the negative logarithm of the molar concentration of an antagonist which necessitates the doubling of the agonist dose to couteract the effect of that antagonist and restore the original response was measured in guinea pig isolated ileu m test.
Another experiment addresses Adrenergic receptor beta (Rattus norvegicus, UniProt P18090+P10608+P26255). Description: The binding affinity was measured on beta-1,2-adrenergic receptor using [3H]- DHA as radioligand. It is filed as protein assay.
Experiment [12] concerns the target Muscarinic acetylcholine receptor M2 (Rattus norvegicus, UniProt P10980). Description: The binding affinity was measured on muscarine M2 receptor using [3H]- N-Me-SCOPOL as radioligand. An outline of the steps:
as §2

For experiment [13], the species on record is Rattus norvegicus. Description: The pA2 is the negative logarithm of the molar concentration of an antagonist which necessitates the doubling of the agonist dose to couteract the effect of that antagonist and restore the original response was measured in rat isolated vagus nerve test. It is filed as functional. As to conditions: read-out: pA2 (converted).

In another experiment the target is D(1A) dopamine receptor (Rattus norvegicus, UniProt P18901). Put plainly: The binding affinity was measured on dopamine receptor D1 using [3H]- dopamine as radioligand.
D(1A) dopamine receptor, sequence (P18901 whole entry): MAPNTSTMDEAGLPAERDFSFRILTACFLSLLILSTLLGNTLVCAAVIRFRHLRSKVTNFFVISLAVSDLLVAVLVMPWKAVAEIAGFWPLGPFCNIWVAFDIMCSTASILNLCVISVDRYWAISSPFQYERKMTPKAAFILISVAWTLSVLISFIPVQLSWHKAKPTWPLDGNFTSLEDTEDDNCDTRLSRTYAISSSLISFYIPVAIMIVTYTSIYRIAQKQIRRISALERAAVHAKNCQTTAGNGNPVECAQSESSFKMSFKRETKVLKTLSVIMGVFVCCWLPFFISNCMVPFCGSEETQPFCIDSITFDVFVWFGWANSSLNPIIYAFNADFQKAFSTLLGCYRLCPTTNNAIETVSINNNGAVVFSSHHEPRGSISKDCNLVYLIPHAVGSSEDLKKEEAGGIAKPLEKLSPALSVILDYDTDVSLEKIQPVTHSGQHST
The target of experiment [14] is Alpha-2A adrenergic receptor (Rattus norvegicus, UniProt P22909). Put plainly: The binding affinity was measured on alpha-2-adrenergic receptor using [3H]- clonidine as radioligand.
Alpha-2A adrenergic receptor, sequence (P22909 whole entry): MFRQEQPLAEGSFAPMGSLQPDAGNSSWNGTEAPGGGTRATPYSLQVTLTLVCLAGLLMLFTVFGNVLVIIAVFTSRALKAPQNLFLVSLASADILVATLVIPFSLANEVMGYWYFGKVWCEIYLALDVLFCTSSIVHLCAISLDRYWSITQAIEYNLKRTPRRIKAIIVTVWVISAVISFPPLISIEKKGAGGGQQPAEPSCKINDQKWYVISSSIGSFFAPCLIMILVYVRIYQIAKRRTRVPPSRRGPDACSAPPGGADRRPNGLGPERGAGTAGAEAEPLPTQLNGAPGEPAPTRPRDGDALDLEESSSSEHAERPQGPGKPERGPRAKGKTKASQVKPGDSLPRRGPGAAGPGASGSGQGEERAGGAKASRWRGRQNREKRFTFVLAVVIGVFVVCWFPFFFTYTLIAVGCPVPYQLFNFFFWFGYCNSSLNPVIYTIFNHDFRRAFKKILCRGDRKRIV
For a further experiment, the target named is D(3) dopamine receptor (Rattus norvegicus, UniProt P19020). Description: The binding affinity was measured on dopamine receptor D3 using [3H]- spiperone as radioligand.
Experiment [15] has as its target Delta-type opioid receptor (Rattus norvegicus, UniProt P33533). Description: The binding affinity was measured on delta-opiate receptor using [3H]- dadle as radioligand.
The nature of experiment [16]: The binding affinity was measured on glycine strych. ins receptor using [3H]- 5,7-diClkyn.acid as radioligand. More on the design: species or system Rattus norvegicus.
A further experiment addresses D(2) dopamine receptor (Rattus norvegicus, UniProt P61169). Put plainly: The binding affinity was measured on dopamine receptor D2 using [3H]- spiperone as radioligand.
The target of the next experiment is Histamine H3 receptor (Rattus norvegicus, UniProt Q9QYN8). Description: The binding affinity was measured on histamine H3 receptor using [3H]- N-Me-histam as radioligand.
Histamine H3 receptor, sequence (Q9QYN8 whole entry): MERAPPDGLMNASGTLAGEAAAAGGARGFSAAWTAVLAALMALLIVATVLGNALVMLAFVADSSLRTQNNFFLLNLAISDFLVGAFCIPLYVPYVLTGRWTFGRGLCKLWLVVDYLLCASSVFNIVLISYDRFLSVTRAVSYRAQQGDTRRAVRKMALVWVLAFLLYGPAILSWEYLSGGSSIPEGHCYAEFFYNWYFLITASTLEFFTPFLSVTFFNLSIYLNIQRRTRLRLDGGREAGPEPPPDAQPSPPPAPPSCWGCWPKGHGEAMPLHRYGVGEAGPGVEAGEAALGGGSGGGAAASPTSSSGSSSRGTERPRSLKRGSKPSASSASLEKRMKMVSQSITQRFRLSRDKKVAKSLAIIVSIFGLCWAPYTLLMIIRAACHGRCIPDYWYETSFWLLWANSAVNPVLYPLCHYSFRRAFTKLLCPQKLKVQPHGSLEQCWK
In experiment [17] the target is Glutamate receptor ionotropic, NMDA 2C (Rattus norvegicus, UniProt Q00961). Description: The binding affinity was measured on NMDA receptor using [3H]- CGS-19755 as radioligand.
For experiment [18], the species on record is Rattus norvegicus. Description: Dose of antagonist which inhibits the by the 2-Me-5-HT induced slowing of the heart rate by 10 beats/5 s. Type of experiment: functional. An outline of the steps:
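Von Bezold-Jarisch reflex test in unrestrained conscious rats, with the compound given orally. The bradycardia (slowing of heart rate) was induced by 2-Me-5-HT. The value is the antagonist dose that reduces this slowing by 10 beats/5 s.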

The target of experiment [19] is Sigma non-opioid intracellular receptor 1 (Rattus norvegicus, UniProt Q9R0C9). Put plainly: The binding affinity was measured on sigma receptor using [3H]- (+)-3-PPP as radioligand.
Sigma non-opioid intracellular receptor 1, sequence (Q9R0C9 whole entry): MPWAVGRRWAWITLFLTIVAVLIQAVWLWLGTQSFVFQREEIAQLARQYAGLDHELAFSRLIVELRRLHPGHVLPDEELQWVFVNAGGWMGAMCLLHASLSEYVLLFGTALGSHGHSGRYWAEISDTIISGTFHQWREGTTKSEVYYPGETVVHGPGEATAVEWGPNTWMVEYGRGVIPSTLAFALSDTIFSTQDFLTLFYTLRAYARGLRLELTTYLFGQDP
Experiment [20] deals with Kappa-type opioid receptor (Rattus norvegicus, UniProt P34975). Description: The binding affinity was measured on kappa-opiate receptor using [3H]- EKC as radioligand.
In experiment [21] the target is T2, Voltage-gated L-type calcium channel. Description: Inhibition of [3H]D-888 binding to L-type calcium channel verapamil site of rat brain. The gist of the method:
as §2

A short description of experiment [22]: The binding affinity was measured on Na+2(BTX)brain receptor using [3H]- batrachotox as radioligand. More on the design: species or system Rattus norvegicus.
A further experiment addresses Histamine H1 receptor (Rattus norvegicus, UniProt P31390). Description: The binding affinity was measured on histamine H1 receptor using [3H]- mepyramine as radioligand.
The target in experiment [23] is Thyrotropin-releasing hormone receptor (Rattus norvegicus, UniProt Q01717). Description: The binding affinity was measured on TRH receptor using [3H]- MeTRH as radioligand.
Thyrotropin-releasing hormone receptor, sequence (Q01717 whole entry): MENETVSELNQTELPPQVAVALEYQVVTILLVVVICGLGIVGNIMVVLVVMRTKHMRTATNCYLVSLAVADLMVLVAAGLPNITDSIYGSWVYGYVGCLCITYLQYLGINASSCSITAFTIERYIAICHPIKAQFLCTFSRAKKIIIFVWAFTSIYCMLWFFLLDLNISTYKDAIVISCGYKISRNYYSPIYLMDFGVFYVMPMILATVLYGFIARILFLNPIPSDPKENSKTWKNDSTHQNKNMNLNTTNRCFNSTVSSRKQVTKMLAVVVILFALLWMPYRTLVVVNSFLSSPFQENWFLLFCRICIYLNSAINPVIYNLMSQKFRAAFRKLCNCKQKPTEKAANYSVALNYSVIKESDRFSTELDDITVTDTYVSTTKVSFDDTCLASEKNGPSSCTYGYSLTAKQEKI

Interleukin-6 receptor subunit alpha, sequence (P22273 whole entry): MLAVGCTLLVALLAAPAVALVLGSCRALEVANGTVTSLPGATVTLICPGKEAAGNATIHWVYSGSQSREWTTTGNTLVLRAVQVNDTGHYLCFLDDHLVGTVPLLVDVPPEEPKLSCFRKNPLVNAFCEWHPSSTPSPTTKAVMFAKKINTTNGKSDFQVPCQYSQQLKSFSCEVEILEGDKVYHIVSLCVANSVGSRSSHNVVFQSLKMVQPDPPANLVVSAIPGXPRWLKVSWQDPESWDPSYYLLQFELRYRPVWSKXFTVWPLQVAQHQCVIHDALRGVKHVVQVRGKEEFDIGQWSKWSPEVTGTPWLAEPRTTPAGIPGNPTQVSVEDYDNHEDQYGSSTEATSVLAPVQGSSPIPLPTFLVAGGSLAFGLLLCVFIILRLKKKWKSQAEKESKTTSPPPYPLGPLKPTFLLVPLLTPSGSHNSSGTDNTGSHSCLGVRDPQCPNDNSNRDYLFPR
D(2) dopamine receptor, sequence (P61169 whole entry): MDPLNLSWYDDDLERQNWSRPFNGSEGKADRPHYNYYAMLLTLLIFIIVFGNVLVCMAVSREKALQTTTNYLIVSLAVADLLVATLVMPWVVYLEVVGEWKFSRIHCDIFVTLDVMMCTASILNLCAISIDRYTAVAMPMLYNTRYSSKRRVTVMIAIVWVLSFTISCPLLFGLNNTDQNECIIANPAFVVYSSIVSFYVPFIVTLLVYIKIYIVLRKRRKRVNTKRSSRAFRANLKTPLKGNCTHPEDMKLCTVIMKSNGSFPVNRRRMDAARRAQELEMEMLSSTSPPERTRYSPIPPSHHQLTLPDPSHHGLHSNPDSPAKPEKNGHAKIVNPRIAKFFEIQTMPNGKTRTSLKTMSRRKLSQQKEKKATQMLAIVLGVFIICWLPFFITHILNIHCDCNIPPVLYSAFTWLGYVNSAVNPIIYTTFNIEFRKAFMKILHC
Mu-type opioid receptor, sequence (P33535 whole entry): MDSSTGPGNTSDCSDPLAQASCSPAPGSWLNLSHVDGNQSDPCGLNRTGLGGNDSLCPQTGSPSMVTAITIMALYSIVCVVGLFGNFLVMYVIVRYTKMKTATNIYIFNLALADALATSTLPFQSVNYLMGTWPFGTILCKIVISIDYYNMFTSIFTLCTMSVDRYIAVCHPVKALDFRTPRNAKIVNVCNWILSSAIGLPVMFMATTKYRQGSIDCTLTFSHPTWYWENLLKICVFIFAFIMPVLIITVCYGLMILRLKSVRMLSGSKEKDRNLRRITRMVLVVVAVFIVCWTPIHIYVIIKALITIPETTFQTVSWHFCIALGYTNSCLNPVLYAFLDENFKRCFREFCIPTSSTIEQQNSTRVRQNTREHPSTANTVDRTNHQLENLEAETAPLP
Muscarinic acetylcholine receptor M1, sequence (P08482 whole entry): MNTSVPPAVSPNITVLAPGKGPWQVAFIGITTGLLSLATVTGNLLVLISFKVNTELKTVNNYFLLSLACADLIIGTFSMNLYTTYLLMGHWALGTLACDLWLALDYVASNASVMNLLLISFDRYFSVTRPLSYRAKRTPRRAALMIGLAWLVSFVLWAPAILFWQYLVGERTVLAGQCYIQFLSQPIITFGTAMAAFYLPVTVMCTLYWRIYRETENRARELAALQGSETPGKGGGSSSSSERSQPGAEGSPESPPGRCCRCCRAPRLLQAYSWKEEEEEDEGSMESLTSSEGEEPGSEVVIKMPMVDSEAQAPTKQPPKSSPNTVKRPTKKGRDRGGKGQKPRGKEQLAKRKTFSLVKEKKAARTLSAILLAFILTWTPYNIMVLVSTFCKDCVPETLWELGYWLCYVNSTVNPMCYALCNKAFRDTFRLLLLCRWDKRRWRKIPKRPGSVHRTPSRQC
Muscarinic acetylcholine receptor M2, sequence (P10980 whole entry): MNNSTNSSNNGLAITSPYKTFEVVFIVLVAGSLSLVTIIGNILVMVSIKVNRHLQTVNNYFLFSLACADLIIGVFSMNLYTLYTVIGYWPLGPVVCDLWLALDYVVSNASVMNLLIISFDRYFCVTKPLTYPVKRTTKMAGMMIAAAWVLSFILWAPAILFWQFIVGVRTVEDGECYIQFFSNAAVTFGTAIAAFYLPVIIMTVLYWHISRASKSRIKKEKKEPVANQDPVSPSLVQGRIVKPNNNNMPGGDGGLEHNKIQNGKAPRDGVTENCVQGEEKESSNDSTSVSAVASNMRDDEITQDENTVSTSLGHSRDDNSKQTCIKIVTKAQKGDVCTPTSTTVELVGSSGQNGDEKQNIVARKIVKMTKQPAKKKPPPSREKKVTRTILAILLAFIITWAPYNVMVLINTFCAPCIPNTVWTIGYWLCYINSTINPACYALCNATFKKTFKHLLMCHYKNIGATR

In the case of `Cc1[nH]cnc1CCC(=O)c1cn(C)c2ccccc12`, the negative-log Ki (pKi) in [1] is 9.55.
Consider `Cc1nc[nH]c1CCC(=O)c1cn2c3c(cccc13)SCC2`, for which the negative-log Ki (pKi) in experiment [1] was 9.72.
As to `Cc1[nH]cnc1CCC(=O)c1cn2c3c(cccc13)CCC2`, the pKi in experiment [1] was 10.12.
In experiment [1], `Cc1[nH]cnc1CCC(=O)c1cn2c3c(cccc13)CCCC2` had a negative-log Ki (pKi) of 9.48.
The molecule `Cc1nccn1CC1CCc2c(c3cccc4c3n2CCO4)C1=O` (racemic) had a pKi in experiment [1] of 8.89.
`Cc1nccn1CC1CCc2c(c3cccc4c3n2CCCCC4)C1=O` (racemic) showed a pKi in experiment [1] of 8.96.
In experiment [1], `Cc1nccn1CC1CCc2c(c3cccc4c3n2CCS4)C1=O` (racemic) showed a negative logarithm of the Ki (pKi) of 9.11.
For the molecule `Cc1nccn1CC1CCc2c(c3cccc4c3n2CCCC4)C1=O` (racemic), the pKi in [1] was 9.12.
As for `Cc1nccn1CC1CCc2c(c3cccc4c3n2CC4)C1=O` (racemic), in experiment [1], the negative-log Ki (pKi) is 9.64.
In the case of `Cc1nccn1CC1CCc2c(c3cccc4c3n2CCCC4)C1=O` (single isomer, unassigned; (+)), the pKi in [1] was 9.03.
The same measure, in the same setting: the same measure for `Cc1nccn1CC1CCc2c(c3cccc4c3n2CCCC4)C1=O` (single isomer, unassigned; (-)): 9.19.
For the molecule `Cc1nccn1C[C@H]1CCc2c(c3cccc4c3n2CCC4)C1=O` [CILANSETRON], the pKi in experiment [2] was below 5.00; in [3] it was below 5.00; in [4] it was 6.04; in experiment [5], below 5.00; in [6], below 5.00; at Mu-type opioid receptor, 5.07. Besides, the negative-log Ki (pKi) (in [8]; in [9]; in experiment [10]; in experiment [11]; in experiment [12]; at D(1A) dopamine receptor) was below 5.00 each time. Moreover, the pKi (in experiment [14]; on D(3) dopamine receptor; in [15]; in experiment [16]; on D(2) dopamine receptor; on Histamine H3 receptor) was below 5.00 in each case. The pKi in experiment [17] was below 5.00; in [19], 6.47; in [20], below 5.00; in experiment [22], below 5.00; at Histamine H1 receptor it was 5.19; in [23], below 5.00. For the same molecule, the LED in the experiment filed under Mus musculus stood at 30 mg/kg. In addition, the values for the Ki (in experiment [7]; at Adrenergic receptor beta; in [21]) were above 10 µM, above 10 µM and 5.4 µM, respectively. Also, the figures for the Kb in the experiment listed under Cavia porcellus and in the experiment filed under Rattus norvegicus [13] were 0.0158 µM and 0.000115 µM, respectively. Further, the ED10 in the experiment filed under Rattus norvegicus [18] came to 0.026 mg/kg.
Turning to `Cc1nccn1CC1CCc2c(c3ccccc3n2C)C1=O` (stereo not drawn) [ONDANSETRON], the pKi in experiment [2] is below 5.00; in experiment [3], below 5.00; in [4] it was 5.29; in experiment [5], below 5.00; in [6], below 5.00; on Mu-type opioid receptor it was 5.54. Further, the pKi (in experiment [8]; in experiment [9]; in [10]; in [11]; in experiment [12]; on D(1A) dopamine receptor) was below 5.00 throughout. Moreover, the negative logarithm of the Ki (pKi) (in [14]; at D(3) dopamine receptor; in [15]; in [16]; on D(2) dopamine receptor; at Histamine H3 receptor) was below 5.00 each time. Further, the pKi was below 5.00 in experiment [17]; 6.17 in experiment [19]; below 5.00 in experiment [20]; below 5.00 in experiment [22]; below 5.00 at Histamine H1 receptor; below 5.00 in [23]. This molecule registered an LED in the experiment filed under Mus musculus of 3 mg/kg. The Ki (in experiment [7]; on Adrenergic receptor beta; in experiment [21]) was above 10 µM in each case. In addition, the Kb in the experiment listed under Cavia porcellus is 0.158 µM; in the experiment listed under Rattus norvegicus [13], 0.00102 µM. For the same molecule, the ED10 in the experiment listed under Rattus norvegicus [18] was determined as 0.165 mg/kg.
